Active and inactive are the calls of the source. The calls are words filed in the database; no cut-off is given here.
System: Mus musculus
Assay: Anticonvulsant activity in Swiss albino mouse assessed as reduction in electrical stimulus-induced seizures at 300 mg/kg, ip after 4 hrs by maximal electroshock seizure test
Format: functional, organism-based
Design: dose 300 mg/kg
Conditions: not given
In short: (§1)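 Adult male Swiss albino mice; test agents given i.p. at 30, 100 and 300 mg/kg, with animals examined 0.5 h and 4.0 h after injection. Value is the minimal dose protecting half or more of the mice; a dash means no activity at 300 mg/kg.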

Structure (SMILES)	Activity
CCOC(=O)Nc1ccc(N2CCN(Cc3ccc4c(c3)OCO4)CC2)cc1	inactive
CCOC(=O)Nc1ccc(N2CCN(c3ccc(C(F)(F)F)cc3)CC2)cc1	inactive
CCCC(CCC)C(=O)O [VALPROIC ACID]	inactive

System: Mus musculus
Assay: Anticonvulsant activity in Swiss albino mouse assessed as reduction in clonic seizures at 300 mg/kg, ip after 0.5 hrs by subcutaneous pentylenetetrazole seizure test
Format: functional, organism-based
Design: dose 300 mg/kg
Conditions: not given
In short: as §1

Structure (SMILES)	Activity
CCOC(=O)Nc1ccc(N2CCN(C(c3ccccc3)c3ccccc3)CC2)cc1	inactive
CCOC(=O)Nc1ccc(N2CCN(C(c3ccc(F)cc3)c3ccc(F)cc3)CC2)cc1	inactive
O=C1NC(=O)C(c2ccccc2)(c2ccccc2)N1 [PHENYTOIN]	inactive
CCOC(=O)Nc1ccc(N2CCN(C(=O)c3ccco3)CC2)cc1	inactive
CCCC(CCC)C(=O)O [VALPROIC ACID]	inactive
CCOC(=O)Nc1ccc(N2CCN(c3ncccn3)CC2)cc1	inactive
CCOC(=O)Nc1ccc(N2CCN(Cc3ccccc3)CC2)cc1	inactive

System: Mus musculus
Assay: Anticonvulsant activity in intraperitoneally dosed Swiss albino mouse assessed as reduction in electrical stimulus-induced seizures after 0.5 hrs by maximal electroshock seizure test
Format: functional
Conditions: not given
In short: as §1

Structure (SMILES)	MED50 [mg/kg]
O=C1NC(=O)C(c2ccccc2)(c2ccccc2)N1 [PHENYTOIN]	30
CCOC(=O)Nc1ccc(N2CCN(c3ccccc3)CC2)cc1	30
CCOC(=O)Nc1ccc(N2CCN(c3ccc(C(F)(F)F)cc3)CC2)cc1	100
CCOC(=O)Nc1ccc(N2CCN(c3ncccn3)CC2)cc1	100
CCOC(=O)Nc1ccc(N2CCN(Cc3ccccc3)CC2)cc1	100
CCOC(=O)Nc1ccc(N2CCN(c3ccc(Cl)cc3)CC2)cc1	100

System: Mus musculus
Assay: Toxicity in Swiss albino mouse assessed as induction of sedation at 300 mg/kg, ip after 0.5 hrs during subcutaneous pentylenetetrazole seizure test
Format: organism-based
Design: dose 300 mg/kg
Conditions: not given

Structure (SMILES)	Activity
CCOC(=O)Nc1ccc(N2CCN(c3ccc(C(F)(F)F)cc3)CC2)cc1	Toxic

System: Mus musculus
Assay: Anticonvulsant activity in Swiss albino mouse assessed as reduction in electrical stimulus-induced seizures at 300 mg/kg, ip after 0.5 hrs by maximal electroshock seizure test
Format: functional, organism-based
Design: dose 300 mg/kg
Conditions: not given
In short: as §1

Structure (SMILES)	Activity
CCOC(=O)Nc1ccc(N2CCN(C(c3ccccc3)c3ccccc3)CC2)cc1	inactive
CCOC(=O)Nc1ccc(N2CCN(C(c3ccc(F)cc3)c3ccc(F)cc3)CC2)cc1	inactive
CCOC(=O)Nc1ccc(N2CCN(Cc3ccc4c(c3)OCO4)CC2)cc1	inactive
CCOC(=O)Nc1ccc(N2CCN(C(=O)c3ccco3)CC2)cc1	inactive
CCCC(CCC)C(=O)O [VALPROIC ACID]	inactive

System: Mus musculus
Assay: Toxicity in Swiss albino mouse assessed as induction of death following tonic extension at 300 mg/kg, ip after 0.5 hrs during maximal electroshock seizure test
Format: organism-based
Design: dose 300 mg/kg, route intraperitoneal
Conditions: in vivo

Structure (SMILES)	Activity
CCOC(=O)Nc1ccc(N2CCN(c3ncccn3)CC2)cc1	Toxic

System: Mus musculus
Assay: Neurological toxicity in Swiss albino mouse assessed as motor impairment at 300 mg/kg, ip after 0.5 hrs by rotarod test
Format: organism-based
Design: dose 300 mg/kg, route intraperitoneal
Conditions: in vivo
In short: (§2)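 Adult male Swiss albino mice dosed i.p. at 30, 100 and 300 mg/kg, examined at 0.5 h and 4.0 h. Neurotoxicity is scored as failure to hold onto the rotating rod, with three successive trials. Value is the minimal dose active in half or more of the mice.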

Structure (SMILES)	Activity
CCOC(=O)Nc1ccc(N2CCN(C(c3ccccc3)c3ccccc3)CC2)cc1	Non-toxic
CCOC(=O)Nc1ccc(N2CCN(C(c3ccc(F)cc3)c3ccc(F)cc3)CC2)cc1	Non-toxic
CCOC(=O)Nc1ccc(N2CCN(Cc3ccc4c(c3)OCO4)CC2)cc1	Non-toxic
CCOC(=O)Nc1ccc(N2CCN(C(=O)c3ccco3)CC2)cc1	Non-toxic
CCOC(=O)Nc1ccc(N2CCN(c3ccccc3)CC2)cc1	Non-toxic
CCCC(CCC)C(=O)O [VALPROIC ACID]	Non-toxic
CCOC(=O)Nc1ccc(N2CCN(c3ncccn3)CC2)cc1	Non-toxic
CCOC(=O)Nc1ccc(N2CCN(Cc3ccccc3)CC2)cc1	Non-toxic

System: Mus musculus
Assay: Anticonvulsant activity in intraperitoneally dosed Swiss albino mouse assessed as reduction in clonic seizures after 0.5 hrs by subcutaneous pentylenetetrazole seizure test
Format: functional
Conditions: not given
In short: as §1

Structure (SMILES)	MED50 [mg/kg]
CCOC(=O)Nc1ccc(N2CCN(Cc3ccc4c(c3)OCO4)CC2)cc1	300
CCOC(=O)Nc1ccc(N2CCN(c3ccccc3)CC2)cc1	300
CCOC(=O)Nc1ccc(N2CCN(c3ccc(C(F)(F)F)cc3)CC2)cc1	300
CCOC(=O)Nc1ccc(N2CCN(c3ccc(Cl)cc3)CC2)cc1	100

System: Mus musculus
Assay: Toxicity in Swiss albino mouse assessed as induction of myoclonic jerks at 100 mg/kg, ip after 4 hrs during subcutaneous pentylenetetrazole seizure test
Format: organism-based
Design: dose 100 mg/kg
Conditions: not given

Structure (SMILES)	Activity
CCOC(=O)Nc1ccc(N2CCN(C(c3ccc(F)cc3)c3ccc(F)cc3)CC2)cc1	Toxic

System: Mus musculus
Assay: Anticonvulsant activity in intraperitoneally dosed Swiss albino mouse assessed as reduction in electrical stimulus-induced seizures after 4 hrs by maximal electroshock seizure test
Format: functional
Conditions: not given
In short: as §1

Structure (SMILES)	MED50 [mg/kg]
CCOC(=O)Nc1ccc(N2CCN(C(c3ccccc3)c3ccccc3)CC2)cc1	300
CCOC(=O)Nc1ccc(N2CCN(C(c3ccc(F)cc3)c3ccc(F)cc3)CC2)cc1	300
O=C1NC(=O)C(c2ccccc2)(c2ccccc2)N1 [PHENYTOIN]	30
CCOC(=O)Nc1ccc(N2CCN(C(=O)c3ccco3)CC2)cc1	100
CCOC(=O)Nc1ccc(N2CCN(c3ccccc3)CC2)cc1	300
CCOC(=O)Nc1ccc(N2CCN(c3ncccn3)CC2)cc1	300
CCOC(=O)Nc1ccc(N2CCN(Cc3ccccc3)CC2)cc1	100
CCOC(=O)Nc1ccc(N2CCN(c3ccc(Cl)cc3)CC2)cc1	300

System: Mus musculus
Assay: Neurological toxicity in Swiss albino mouse assessed as motor impairment at 300 mg/kg, ip after 4 hrs by rotarod test
Format: organism-based
Design: dose 300 mg/kg, route intraperitoneal
Conditions: in vivo
In short: as §2

Structure (SMILES)	Activity
CCOC(=O)Nc1ccc(N2CCN(C(c3ccccc3)c3ccccc3)CC2)cc1	Non-toxic
CCOC(=O)Nc1ccc(N2CCN(C(c3ccc(F)cc3)c3ccc(F)cc3)CC2)cc1	Non-toxic
CCOC(=O)Nc1ccc(N2CCN(Cc3ccc4c(c3)OCO4)CC2)cc1	Non-toxic
CCOC(=O)Nc1ccc(N2CCN(C(=O)c3ccco3)CC2)cc1	Non-toxic
CCOC(=O)Nc1ccc(N2CCN(c3ccccc3)CC2)cc1	Non-toxic
CCCC(CCC)C(=O)O [VALPROIC ACID]	Non-toxic
CCOC(=O)Nc1ccc(N2CCN(c3ncccn3)CC2)cc1	Non-toxic
CCOC(=O)Nc1ccc(N2CCN(Cc3ccccc3)CC2)cc1	Non-toxic

System: Mus musculus
Assay: Toxicity in Swiss albino mouse assessed as induction of myoclonic jerks at 300 mg/kg, ip after 0.5 hrs during subcutaneous pentylenetetrazole seizure test
Format: organism-based
Design: dose 300 mg/kg
Conditions: not given

Structure (SMILES)	Activity
CCOC(=O)Nc1ccc(N2CCN(Cc3ccc4c(c3)OCO4)CC2)cc1	Toxic

System: Mus musculus
Assay: Anticonvulsant activity in Swiss albino mouse model of pentylenetetrazole-induced kindling related chronic epilepsy assessed as reduction in incidence and seizure severity score by at 30 mg/kg, ip administered daily for 5 weeks followed by injection of 30 mg/kg, ip PTZ on every alternate day till full kindling development
Format: functional, organism-based
Conditions: not given
In short: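 Adult Swiss albino male mice, randomised to seven groups (n = 8; PTZ group n = 9). Test drug given i.p. over 35 days, with PTZ 30 mg/kg i.p. on alternate days for 5 weeks. Seizures scored visually each week. Mean score ± SEM compared by ANOVA with Tukey's test.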

Structure (SMILES)	Activity
CCC1(c2ccccc2)C(=O)NC(=O)NC1=O	Active

System: Mus musculus
Assay: Toxicity in Swiss albino mouse assessed as induction of sedation at 100 mg/kg, ip after 0.5 hrs during maximal electroshock seizure test
Format: organism-based
Design: dose 100 mg/kg, route intraperitoneal
Conditions: in vivo

Structure (SMILES)	Activity
CCOC(=O)Nc1ccc(N2CCN(c3ccc(C(F)(F)F)cc3)CC2)cc1	Toxic
CCOC(=O)Nc1ccc(N2CCN(c3ccc(Cl)cc3)CC2)cc1	Toxic

System: Mus musculus
Assay: Anticonvulsant activity in intraperitoneally dosed Swiss albino mouse assessed as reduction in clonic seizures after 4 hrs by subcutaneous pentylenetetrazole seizure test
Format: functional
Conditions: not given
In short: as §1

Structure (SMILES)	MED50 [mg/kg]
CCOC(=O)Nc1ccc(N2CCN(C(c3ccccc3)c3ccccc3)CC2)cc1	300
CCOC(=O)Nc1ccc(N2CCN(C(c3ccc(F)cc3)c3ccc(F)cc3)CC2)cc1	100
CCOC(=O)Nc1ccc(N2CCN(c3ccccc3)CC2)cc1	300
CCCC(CCC)C(=O)O [VALPROIC ACID]	300
CCOC(=O)Nc1ccc(N2CCN(c3ccc(Cl)cc3)CC2)cc1	100

System: Mus musculus
Assay: Anticonvulsant activity in Swiss albino mouse assessed as reduction in clonic seizures at 300 mg/kg, ip after 4 hrs by subcutaneous pentylenetetrazole seizure test
Format: functional, organism-based
Design: dose 300 mg/kg
Conditions: not given
In short: as §1

Structure (SMILES)	Activity
CCOC(=O)Nc1ccc(N2CCN(Cc3ccc4c(c3)OCO4)CC2)cc1	inactive
O=C1NC(=O)C(c2ccccc2)(c2ccccc2)N1 [PHENYTOIN]	inactive
CCOC(=O)Nc1ccc(N2CCN(C(=O)c3ccco3)CC2)cc1	inactive
CCOC(=O)Nc1ccc(N2CCN(c3ccc(C(F)(F)F)cc3)CC2)cc1	inactive
CCOC(=O)Nc1ccc(N2CCN(c3ncccn3)CC2)cc1	inactive
CCOC(=O)Nc1ccc(N2CCN(Cc3ccccc3)CC2)cc1	inactive
